Measurements from the RNAGym collection of RNA variant scans (doi:10.1126/science.aae0568).
This sample holds only a part of the variants without activity.

B1: tRNA (parent)
chain: GUUCCGUUGGCGUAAUGGUAACGCGUCUCCCUCCUAAGGAGAAGACUGCGGGUUCGAGUCCCGUACGGAACG

Variants of: B1
Assay: yeast fitness relative to wild type (ratio to wild type); higher = fitter; tRNA-Arg(CCU), competitive growth, 37 C, YPD
Outline: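 Genotype frequency changes were the basis for Darwinian fitness relative to wild type. The frequencies came from 100-nucleotide paired-end sequencing of gene amplicons from the start population and each end population of pooled yeast strains with tRNA-Arg(CCU) gene variants at the native locus. Competition ran in YPD at 37°C for 24 hours in six replicates, genotypes needed ≥ 100 starting reads, and estimates < 0.5 were set to 0.5.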

First: C24U G51C C55U
Second: C24U G52A
The yeast fitness of the first is lower: at most 0.5 for the first, 0.871 for the second.

Compared with C24U G52A A57C, C24U G56A G67A is higher in yeast fitness: at most 0.5 for the first, 0.731 for the second.

Compared with C24U G56C, C24U G56C A57G is lower in yeast fitness: 0.792 for the first, at most 0.5 for the second.

Going from C24U G58A A65C to C24U G58A C62U G63A, the yeast fitness falls from 0.707 to at most 0.5.

First: C24U G58C A65U
Second: C24U G63U
The yeast fitness of the first is higher: 0.644 for the first, 0.627 for the second.

Compared with C24U G67C G68A, C24U G68A is higher in yeast fitness: 0.587 for the first, 0.697 for the second.

Compared with C24U U26A, C24U U26A G68A is lower in yeast fitness: 0.938 for the first, 0.604 for the second.

Compared with C24U U26A U28G U54G, C24U U26A U28G U54G C61U is lower in yeast fitness: 0.545 for the first, at most 0.5 for the second.

First: C24U U26C
Second: C24U U26C A65C
The yeast fitness of the first is higher: 0.986 for the first, 0.695 for the second.

Compared with C24U U26C C49U, C24U U26C G68A is lower in yeast fitness: 0.692 for the first, 0.566 for the second.

Compared with C24U U26G, C24U U26G A43G is lower in yeast fitness: 0.987 for the first, 0.727 for the second.

Compared with C24U U26G A43G A70U, C24U U26G C30U G39C is lower in yeast fitness: 0.597 for the first, at most 0.5 for the second.

Compared with C24U U26G C61G, C24U U26G G41A A57U is higher in yeast fitness: at most 0.5 for the first, 0.641 for the second.

Going from C24U U26G U35A C62A to C24U U28C G52C C60G, the yeast fitness rises from at most 0.5 to 0.524.

Going from C24U U28G C33G C34U A36G A40G to C24U U28G C33G C34U A36G A40G A70C, the yeast fitness falls from 0.596 to at most 0.5.

Going from C24U U32A to C24U U32A C33G, the yeast fitness falls from 0.784 to at most 0.5.

C24U U32A C33G C60U A69G and C24U U32A G38A A57U cannot be ordered by yeast fitness: at most 0.5 for the first, at most 0.5 for the second.

First: C24U U32C
Second: C24U U32C A36U A37G U54A
The yeast fitness of the first is higher: 0.991 for the first, at most 0.5 for the second.

First: C24U U32C A43U
Second: C24U U32C A69U
The yeast fitness of the first is lower: 0.768 for the first, 0.818 for the second.

Going from C24U U32G to C24U U32G A40U A65C, the yeast fitness falls from 0.584 to at most 0.5.

Going from C24U U32G A40U U64G to C24U U32G A69C A70U, the yeast fitness falls from 0.593 to at most 0.5.

First: C24U U32G G52C G63A G68C
Second: C24U U32G G56A
The yeast fitness of the first is lower: at most 0.5 for the first, 0.53 for the second.

First: C24U U35A
Second: C24U U35A A40G
The yeast fitness of the first is higher: 0.806 for the first, 0.576 for the second.

First: C24U U35A A69U
Second: C24U U35C A70U
The yeast fitness of the first is lower: 0.513 for the first, 0.541 for the second.

Going from C24U U35C C55G A70U to C24U U35C C66U, the yeast fitness falls from 0.569 to at most 0.5.

Compared with C24U U35C G38C, C24U U35G A42G G51A is lower in yeast fitness: 0.677 for the first, at most 0.5 for the second.

C24U U35G C46A and C24U U47A C61A cannot be ordered by yeast fitness: at most 0.5 for the first, at most 0.5 for the second.

Going from C24U U47A C66U to C24U U47C, the yeast fitness rises from at most 0.5 to 0.997.

First: C24U U47C C62U
Second: C24U U47C G48A C62G A69U
The yeast fitness of the first is higher: 0.803 for the first, at most 0.5 for the second.

First: C24U U47C G67C
Second: C24U U47C U59C
The yeast fitness of the first is higher: 0.688 for the first, 0.684 for the second.

First: C24U U53A C66U
Second: C24U U53A C66U A70U
The yeast fitness of the first is higher: 0.55 for the first, at most 0.5 for the second.

C24U U53C C60G and C24U U59A C62A cannot be ordered by yeast fitness: at most 0.5 for the first, at most 0.5 for the second.

First: C24U U59A C62A A69C
Second: C24U U59A C66U
The yeast fitness of the first is lower: 0.552 for the first, 0.565 for the second.

First: C24U U59A U64C
Second: C24U U59C
The yeast fitness of the first is lower: at most 0.5 for the first, 0.879 for the second.

First: C24U U59G
Second: C24U U64A
The yeast fitness of the first is lower: 0.712 for the first, 0.822 for the second.

Going from C24U U64C to C24U U64G, the yeast fitness falls from 0.925 to 0.691.

First: G25A
Second: G25A A36G
The yeast fitness of the first is higher: 0.984 for the first, 0.962 for the second.

First: G25A A36G A45C
Second: G25A A36U C49U
The yeast fitness of the first is higher: 0.929 for the first, 0.545 for the second.

First: G25A A37C
Second: G25A A37C C62U
The yeast fitness of the first is lower: 0.757 for the first, 0.924 for the second.

Going from G25A A37C G38C C60U C62U A69U to G25A A37G, the yeast fitness rises from at most 0.5 to 0.699.

Going from G25A A37U to G25A A37U A40C G67A, the yeast fitness falls from 0.652 to at most 0.5.

Compared with G25A A37U C61A, G25A A37U G41A C62G is lower in yeast fitness: 0.616 for the first, at most 0.5 for the second.

Compared with G25A A37U G56A C66U, G25A A40C A70U is higher in yeast fitness: at most 0.5 for the first, 0.625 for the second.

First: G25A A40C C46U A69C
Second: G25A A40C C46U C55U
The yeast fitness of the first is higher: 0.764 for the first, 0.672 for the second.

G25A A40C C66U A70C and G25A A40G C55G cannot be ordered by yeast fitness: at most 0.5 for the first, at most 0.5 for the second.

Compared with G25A A40U A42C A45U U47C A65G, G25A A40U C49U C60A G63A is lower in yeast fitness: 0.664 for the first, 0.507 for the second.

First: G25A A40U C61U
Second: G25A A42G
The yeast fitness of the first is lower: 0.669 for the first, 0.89 for the second.

Compared with G25A A42G U59C, G25A A42U is higher in yeast fitness: at most 0.5 for the first, 0.813 for the second.

First: G25A A42U A43C G44A
Second: G25A A42U A43C G44A C49A C55G
The yeast fitness of the first is higher: 0.764 for the first, at most 0.5 for the second.

Compared with G25A A43C, G25A A43C A70G is lower in yeast fitness: 0.975 for the first, 0.745 for the second.

Compared with G25A A43C C66A, G25A A43G is higher in yeast fitness: 0.581 for the first, 0.949 for the second.

Going from G25A A43G C49U to G25A A43G C49U U64C, the yeast fitness falls from 0.94 to 0.924.

Going from G25A A43U to G25A A43U G56A, the yeast fitness falls from 0.842 to 0.718.

Compared with G25A A43U U54A, G25A A45C is higher in yeast fitness: 0.565 for the first, 0.957 for the second.

First: G25A A45C U53C C55U G56C
Second: G25A A45G
The yeast fitness of the first is lower: at most 0.5 for the first, 0.961 for the second.

Going from G25A A45G A65G to G25A A45G G48A G50C A69C, the yeast fitness falls from 0.823 to at most 0.5.

Going from G25A A45G G50C A69C to G25A A45U A69U, the yeast fitness rises from 0.526 to 0.806.

First: G25A A65U
Second: G25A A69C
The yeast fitness of the first is lower: 0.981 for the first, 1.02 for the second.

Compared with G25A C27A, G25A C27G is lower in yeast fitness: 1.11 for the first, 0.78 for the second.

G25A C27G C29G C46A A65G C66U and G25A C27G C46G C61A cannot be ordered by yeast fitness: at most 0.5 for the first, at most 0.5 for the second.

Going from G25A C27G C60A A70U to G25A C27G G41C, the yeast fitness rises from at most 0.5 to 0.671.

Compared with G25A C27G G67C, G25A C27U A36U is higher in yeast fitness: at most 0.5 for the first, 0.53 for the second.

Going from G25A C27U U53C A70G to G25A C29A, the yeast fitness rises from at most 0.5 to 0.609.

G25A C29A A43C A57C and G25A C29A A57C A70G cannot be ordered by yeast fitness: at most 0.5 for the first, at most 0.5 for the second.

First: G25A C29G A45C C46G
Second: G25A C29U A45U
The yeast fitness of the first is lower: at most 0.5 for the first, 0.69 for the second.

Compared with G25A C29U A45U G58C, G25A C29U A57U C62A A69G is lower in yeast fitness: 0.772 for the first, at most 0.5 for the second.

First: G25A C29U A69C
Second: G25A C29U C31G
The yeast fitness of the first is higher: 0.807 for the first, at most 0.5 for the second.

First: G25A C29U C31U
Second: G25A C29U C49U A65C
The yeast fitness of the first is higher: 0.57 for the first, at most 0.5 for the second.

G25A C29U C49U C61A and G25A C30A C34A A69C cannot be ordered by yeast fitness: at most 0.5 for the first, at most 0.5 for the second.

Compared with G25A C30A G38A A43G C46U A57U, G25A C30G A57G is lower in yeast fitness: 0.614 for the first, 0.582 for the second.

First: G25A C30U
Second: G25A C30U A43G G52A
The yeast fitness of the first is higher: 1 for the first, 0.701 for the second.

Going from G25A C30U C60G to G25A C30U C62U, the yeast fitness rises from 0.541 to 0.583.

Going from G25A C30U U54A to G25A C31A A45C G50A A69U, the yeast fitness falls from 0.533 to at most 0.5.

First: G25A C31A C62U
Second: G25A C31A G51C C55G A57U C66U
The yeast fitness of the first is higher: 0.586 for the first, at most 0.5 for the second.

Going from G25A C31G A70G to G25A C31U A37C G68U, the yeast fitness falls from 0.642 to at most 0.5.

First: G25A C31U A42G C62U A69C
Second: G25A C31U A70C
The yeast fitness of the first is lower: at most 0.5 for the first, 0.731 for the second.

First: G25A C31U C55G C61U C62A
Second: G25A C31U C66U
The yeast fitness of the first is lower: 0.598 for the first, 0.761 for the second.

First: G25A C31U G38C
Second: G25A C31U G38C A65C G68A A69U
The yeast fitness of the first is higher: 0.881 for the first, at most 0.5 for the second.

Compared with G25A C33A A40G, G25A C33G A42G G50A is higher in yeast fitness: 0.544 for the first, 0.596 for the second.

G25A C33U A45U C60G and G25A C33U C62A A70C cannot be ordered by yeast fitness: at most 0.5 for the first, at most 0.5 for the second.

Going from G25A C34A A65U to G25A C34A U47C, the yeast fitness falls from 0.616 to at most 0.5.

Compared with G25A C34G, G25A C34G U54A A65U is lower in yeast fitness: 0.726 for the first, at most 0.5 for the second.

G25A C34U A36U C60U and G25A C34U A43U G56A cannot be ordered by yeast fitness: at most 0.5 for the first, at most 0.5 for the second.

In the case of G25A C46A G52C, the yeast fitness is reported as 0.615.
